Active and inactive are the calls of the source. No cut-off for these calls is given here.
Legend:
[1] = Induction of mitochondrial uncoupling in rat L6 cells assessed as oxygen consumption rate measured over 90 mins by oxygen consumption rate by seahorse assay; assay type: mitochondria, Mitochondria
L6 = experiment: Induction of mitochondrial uncoupling in rat L6 cells assessed as oxygen consumption rate up to 50 uM measured over 90 mins by oxygen consumption rate by seahorse assay relative to <= 50 uM BAM15; details: Mitochondria
Procedure, shortened: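 L6 rat myoblasts were seeded at 3.5 × 10⁴ cells/well and left to adhere overnight. Medium was switched to unbuffered DMEM with pyruvate and glutamine, pH 7.4, and cells were equilibrated 1 h at 37°C without CO₂. One concentration per well, 2 wells per condition, OCR followed over 90 min. The first three post-injection readings were averaged to build the dose curve. AUC above baseline was expressed relative to BAM15 run on each plate; EC50 came from a Hill fit with the bottom fixed at 100% baseline.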

Mus musculus [2] = experiment: Improvement in liver fibrosis in Stelic C57BL/6 mouse model of streptozotocin-induced NASH assessed as reduction in plasma triglyceride at 10 mg/kg/day, po for 21 days; assay type: functional, organism-based
Mus musculus [3] = experiment: Improvement in liver fibrosis in Stelic C57BL/6 mouse model of streptozotocin-induced NASH assessed as increase in plasma cholesterol at 10 mg/kg/day, po for 21 days; assay type: functional, organism-based
Mus musculus [4] = experiment: Induction of hyperglycemia in Stelic C57BL/6 mouse model of streptozotocin-induced NASH at 10 mg/kg/day, po for 21 days; assay type: organism-based; details: in vivo, 504 h
Mus musculus [5] = experiment: Improvement in liver fibrosis in Stelic C57BL/6 mouse model of streptozotocin-induced NASH assessed as liver fibrosis score at 10 mg/kg/day, po for 21 days by Picrosirius ed staining based assay (reference value: 0.91 +/- 0.25); assay type: functional
Mus musculus [6] = experiment: Improvement in liver fibrosis in Stelic C57BL/6 mouse model of streptozotocin-induced NASH assessed as effect on liver Cd146 mRNA expression at 10 mg/kg/day, po for 21 days; assay type: functional, organism-based
Mus musculus [7] = experiment: Effect on liver weight in Stelic C57BL/6 mouse model of streptozotocin-induced NASH at 10 mg/kg/day, po for 21 days; assay type: ADME, organism-based; details: in vivo, 504 h
Mus musculus [8] = experiment: Effect on ballooning in Stelic C57BL/6 mouse model of streptozotocin-induced NASH at 10 mg/kg/day, po for 21 days; assay type: ADME, organism-based; details: in vivo, 504 h
Mus musculus [9] = experiment: Improvement in liver fibrosis in Stelic C57BL/6 mouse model of streptozotocin-induced NASH assessed as effect on liver Gfap mRNA expression at 10 mg/kg/day, po for 21 days; assay type: functional, organism-based
Mus musculus [10] = experiment: Improvement in liver fibrosis in Stelic C57BL/6 mouse model of streptozotocin-induced NASH assessed as NAS score at 10 mg/kg/day, po for 21 days (reference value: 4.6 +/- 0.7); assay type: functional
Mus musculus [11] = experiment: Effect on body weight in Stelic C57BL/6 mouse model of streptozotocin-induced NASH at 10 mg/kg/day, po for 21 days; assay type: ADME, organism-based; details: in vivo, 504 h
Mus musculus [12] = experiment: Effect on food intake in Stelic C57BL/6 mouse model of streptozotocin-induced NASH assessed as reduction in food intake at 10 mg/kg/day, po for 21 days; assay type: ADME, organism-based; set-up: scale not given: the % may be the effect or the level left; details: in vivo, 504 h
Mus musculus [13] = experiment: Improvement in liver fibrosis in Stelic C57BL/6 mouse model of streptozotocin-induced NASH assessed as effect on plasma AST level at 10 mg/kg/day, po for 21 days; assay type: functional, organism-based

SMILES | EC50 [1] [nM] | Activity (L6) [%] | also measured
Fc1ccccc1Nc1nc2nonc2nc1Nc1ccc(OC(F)(F)F)cc1 | 1300 |  | 
Fc1ccccc1Nc1nc2nonc2nc1Nc1cccc(C(F)(F)F)c1F | < 370 |  | 
Cc1cccc(Nc2nc3nonc3nc2Nc2cccc(C)c2)c1 | 2100 | 22 | 
COc1cccc(Nc2nc3nonc3nc2Nc2cccc(OC)c2)c1 | > 100000 | 43 | 
FC(F)(F)Oc1ccc(Nc2nc3nonc3nc2Nc2ccc(OC(F)(F)F)c(Br)c2)cc1Br | 2200 |  | 
CCOc1cccc(Nc2nc3nonc3nc2Nc2ccccc2F)c1 | 2200 | 28 | 
Fc1ccccc1Nc1nc2nonc2nc1Nc1ccccc1C(F)(F)F | 1400 | 57 | 
CCOc1ccccc1Nc1nc2nonc2nc1Nc1ccccc1F | 5600 | 15 | 
Cc1ccc(Nc2nc3nonc3nc2Nc2ccccc2F)cc1 | 2100 |  | 
Fc1ccc(C(F)(F)F)cc1Nc1nc2nonc2nc1Nc1cc(C(F)(F)F)ccc1F | < 1000 |  | 
Fc1cc(Nc2nc3nonc3nc2Nc2ccc(C(F)(F)F)c(F)c2)ccc1C(F)(F)F | 1700 |  | 
O=C(Nc1ccc(Nc2nc3nonc3nc2Nc2ccccc2F)cc1)C(F)(F)F | 4100 |  | 
Fc1ccccc1Nc1nc2nonc2nc1Nc1ccccn1 | 9000 | 20 | 
FC(F)(F)Oc1cccc(Nc2nc3nonc3nc2Nc2cccc(OC(F)(F)F)c2)c1 | 1100 | 53 | 
FC(F)(F)Oc1ccc(Nc2nc3nonc3nc2Nc2ccc(OC(F)(F)F)cc2)cc1 | < 5000 | 14 | 
Cc1cccc(Nc2nc3nonc3nc2Nc2ccccc2F)c1 | 1500 |  | 
Fc1ccccc1Nc1nc2nonc2nc1Nc1cccc(OC(F)(F)F)c1 | 600 | 8 | 
Fc1cc(F)c(Nc2nc3nonc3nc2Nc2c(F)cc(F)cc2F)c(F)c1 | 1100 |  | 
Cc1ccccc1Nc1nc2nonc2nc1Nc1ccccc1F | 1100 | 58 | 
Fc1cc(I)ccc1Nc1nc2nonc2nc1Nc1ccc(I)cc1F | 8800 |  | 
Fc1ccccc1Nc1nc2nonc2nc1Nc1ccc(C(F)(F)F)cc1 | 270 |  | 
Cc1ccc(Nc2nc3nonc3nc2Nc2ccc(C)cc2)cc1 | > 20000 | 59 | 
CCOc1cccc(Nc2nc3nonc3nc2Nc2cccc(OCC)c2)c1 | 10100 | 45 | 
FC(F)(F)c1cc(Nc2nc3nonc3nc2Nc2cc(C(F)(F)F)cc(C(F)(F)F)c2)cc(C(F)(F)F)c1 | 6100 |  | 

SMILES | EC50 [1] [nM] | Activity (L6) [%] | also measured
Cc1ccc(Nc2nc3nonc3nc2Nc2ccc(C)c(C)c2)cc1C | > 100000 |  | 
Oc1ccc(F)c(Nc2nc3nonc3nc2Nc2ccccc2F)c1 | 30000 | 45 | 
Fc1ccc(Nc2nc3nonc3nc2Nc2ccccc2F)cc1 | 2300 | 65 | 
CCCc1nc2c(C)cc(-c3nc4ccccc4n3C)cc2n1Cc1ccc(-c2ccccc2C(=O)O)cc1 [TELMISARTAN] |  |  | Activity (Mus musculus [2]): Active; Activity (Mus musculus [3]): Active; Activity (Mus musculus [4]): Toxic; Activity (Mus musculus [5]): 0.6; Activity (Mus musculus [6]): inactive; Activity (Mus musculus [7]): Toxic; Activity (Mus musculus [8]): Non-Toxic; Activity (Mus musculus [9]): inactive; Activity (Mus musculus [10]): 2.9; Activity (Mus musculus [11]): Toxic; Activity (Mus musculus [12]): 23%; Activity (Mus musculus [13]): inactive
Fc1ccccc1Nc1nc2nonc2nc1NCCC(F)(F)F | > 100000 |  | 
CCc1ccc(Nc2nc3nonc3nc2Nc2ccc(CC)cc2)cc1 | 3900 |  | 
Fc1ccccc1Nc1nc2nonc2nc1Nc1ccccc1 | 2200 | 65 | 
Fc1ccc(Nc2nc3nonc3nc2Nc2ccccc2F)c(F)c1 | 300 | 22 | 
Fc1ccccc1Nc1nc2nonc2nc1Nc1cccc(C(F)(F)F)c1 | < 1000 |  | 
Fc1ccccc1Nc1nc2nonc2nc1Nc1cccc(F)c1F | 500 | 15 | 
CCOc1ccc(Nc2nc3nonc3nc2Nc2ccccc2F)cc1 | 3800 |  | 
Fc1cc(Br)ccc1Nc1nc2nonc2nc1Nc1ccc(Br)cc1F | < 3000 |  | 
Fc1ccccc1Nc1nc2nonc2nc1Nc1ccccc1OC(F)(F)F | 1700 | 67 | 
COc1ccc(Nc2nc3nonc3nc2Nc2ccc(OC)cc2)cc1 | > 100000 | 14 | 
FC(F)(F)c1ccccc1Nc1nc2nonc2nc1Nc1ccccc1C(F)(F)F | 1000 | 39 | 
Fc1ccccc1Nc1nc2nonc2nc1NC1CCCCC1 | 13400 |  | 
Fc1cc(C(F)(F)F)ccc1Nc1nc2nonc2nc1Nc1ccc(C(F)(F)F)cc1F | < 1000 |  | 
Fc1ccccc1Nc1nc2nonc2nc1Nc1cc(C(F)(F)F)cc(C(F)(F)F)c1 | < 370 |  | 
FC(F)(F)c1cccc(Nc2nc3nonc3nc2Nc2cccc(C(F)(F)F)c2)c1 | 700 | 28 | 
COc1ccc(Nc2nc3nonc3nc2Nc2ccccc2F)cc1 | 1600 | 52 | 
Cc1ccccc1Nc1nc2nonc2nc1Nc1ccccc1C | 2300 |  | 
COc1cccc(Nc2nc3nonc3nc2Nc2ccccc2F)c1 | 830 |  | 
C1CCC(Nc2nc3nonc3nc2NC2CCCC2)C1 | 45000 | 20 | 
Fc1cc(F)cc(Nc2nc3nonc3nc2Nc2cc(F)cc(F)c2)c1 | < 1000 |  | 

Reference: ChEMBL document CHEMBL4354849, “[1,2,5]Oxadiazolo[3,4-b]pyrazine-5,6-diamine Derivatives as Mitochondrial Uncouplers for the Potential Treatment of Nonalcoholic Steatohepatitis” (J Med Chem, 2020)
